≈ marks a conversion by molar mass, not a printed value.
Key:
Staphylococcus aureus = assay: Antibacterial activity Staphylococcus aureus ATCC-25923 assessed as growth inhibition after 24 hrs by twofold serial dilution technique; assay type: functional; details: ATCC-25923, 24 h
Outline: (§1)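 Tube twofold serial dilution of compounds dissolved in DMSO, under aseptic conditions. Solvent, growth (negative) and drug (ampicillin) controls were run alongside. Tubes were incubated 24 h at 37 °C. MIC was taken as the lowest concentration giving apparent complete inhibition of growth. Strains were first screened by cup plate method.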

Bacillus spizizenii = assay: Antibacterial activity Bacillus Bacillus subtilis ATCC 6633 assessed as growth inhibition after 24 hrs by twofold serial dilution technique; assay type: functional; details: ATCC 6633, 24 h; outline: as §1
Escherichia coli = assay: Antibacterial activity Escherichia coli ATCC-25922 assessed as growth inhibition after 24 hrs by twofold serial dilution technique; assay type: functional; details: ATCC-25922, 24 h; outline: as §1
Pseudomonas aeruginosa = assay: Antibacterial activity Pseudomonas aeruginosa ATCC-27853 assessed as growth inhibition after 24 hrs by twofold serial dilution technique; assay type: functional; details: ATCC-27853, 24 h; outline: as §1
[1] = tested on: Mycobacterium tuberculosis; assay: Antitubercular activity Mycobacterium tuberculosis H37Rv assessed as growth inhibition after 5 days by MABA method; assay type: functional; details: for MIC: Mycobacterium tuberculosis, H37Rv, 120 h
Outline: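 Log-phase H37Rv was diluted to a final OD550 of 0.05 in Middlebrook 7H9 broth, and compounds in DMSO were added in 96-well plates. After a further 24 h at 37 °C/5% CO2, fluorescence was read (ex 544 nm, em 590 nm). Inhibition was scored against the untreated control, with >90% inhibition counted as active in the initial screen.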

[2] = tested on: Mycobacterium tuberculosis; assay: Antitubercular activity Mycobacterium tuberculosis H37Rv assessed as growth inhibition after 30 days by agar microdilution method; assay type: functional
Outline: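 M. tuberculosis H37Rv (ATCC 27294) grown on L-J medium, harvested in 0.85% saline with 0.05% Tween-80. Compounds, from a DMSO stock, were added as twofold dilutions to Middlebrook 7H10 agar with OADC in tubes. After 30 days of incubation, tubes were compared with untreated H37Rv control tubes. The lowest concentration giving complete inhibition of colonies was reported.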

[3] = Cytotoxicity against african green monkey Vero cells after 72 hrs by MTT assay; assay type: cell-based; details: chlorocebus sabaeus
Outline: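 After media removal and a PBS wash, dilutions were added with DMSO control, then incubated 72 h at 37 °C, 5% CO2. Cells were washed, given MTT for 3 h in the dark, and solubilized in DMSO 1–2 h. CC50 was extrapolated from plotted % inhibition (100 − % viability) against concentration.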

[4] = Cytotoxicity against human HepG2 cells after 72 hrs by MTT assay; assay type: cell-based

| Compound | MIC (Staphylococcus aureus) [µM] | MIC (Bacillus spizizenii) [µM] | MIC (Escherichia coli) [µM] | MIC (Pseudomonas aeruginosa) [µM] | -logMIC [1] | MIC [1] [µM] | MIC [2] [µM] | CC50 at 72 h [3] [µM] | CC50 at 72 h [4] [µM] |
| --- | --- | --- | --- | --- | --- | --- | --- | --- | --- |
| CC1(C)S[C@@H]2[C@H](NC(=O)[C@H](N)c3ccccc3)C(=O)N2[C@H]1C(=O)O [AMPICILLIN] | 6.25 (≈ 2.18 µg/mL) | 6.25 (≈ 2.18 µg/mL) | < 6.25 | < 6.25 |  |  |  |  |  |
| S=c1n(CN2CCCCC2)nc(Cc2ccccc2Nc2c(Cl)cccc2Cl)n1/N=C/c1ccco1 | 25 (≈ 13.5 µg/mL) | 25 (≈ 13.5 µg/mL) | 12.5 (≈ 6.77 µg/mL) | 25 (≈ 13.5 µg/mL) | 5.204 | 6.25 (≈ 3.38 µg/mL) | 6.25 (≈ 3.38 µg/mL) | > 300 | 262 |
| S=c1n(CN2CCOCC2)nc(Cc2ccccc2Nc2c(Cl)cccc2Cl)n1/N=C/c1ccco1 | 12.5 (≈ 6.79 µg/mL) | 12.5 (≈ 6.79 µg/mL) | 12.5 (≈ 6.79 µg/mL) | 25 (≈ 13.6 µg/mL) | 5.505 | 3.12 (≈ 1.7 µg/mL) | 3.12 (≈ 1.7 µg/mL) | > 300 | > 300 |
| COc1ccc(/C=N/n2c(Cc3ccccc3Nc3c(Cl)cccc3Cl)nn(CN3CCOCC3)c2=S)cc1 | 6.25 (≈ 3.65 µg/mL) | 12.5 (≈ 7.29 µg/mL) | 6.25 (≈ 3.65 µg/mL) | 12.5 (≈ 7.29 µg/mL) | 5.204 | 6.25 (≈ 3.65 µg/mL) | 6.25 (≈ 3.65 µg/mL) | > 300 | > 300 |
| NNC(=O)c1ccncc1 [ISONIAZID] |  |  |  |  |  | < 0.2 | < 0.2 |  |  |
| S=c1n(CN2CCCCC2)nc(Cc2ccccc2Nc2c(Cl)cccc2Cl)n1/N=C/c1cccs1 | 12.5 (≈ 6.97 µg/mL) | 12.5 (≈ 6.97 µg/mL) | 12.5 (≈ 6.97 µg/mL) | 12.5 (≈ 6.97 µg/mL) | 4.903 | 12.5 (≈ 6.97 µg/mL) | 12.5 (≈ 6.97 µg/mL) |  |  |
| COc1ccc(C2SCC(=O)N2n2c(Cc3ccccc3Nc3c(Cl)cccc3Cl)n[nH]c2=S)cc1 (stereo not given) | 12.5 (≈ 6.98 µg/mL) | 100 (≈ 55.9 µg/mL) | 100 (≈ 55.9 µg/mL) | 100 (≈ 55.9 µg/mL) | 4.301 | 50 (≈ 27.9 µg/mL) |  |  |  |
| O=c1c2ccccc2nc2n(/N=C/c3ccccc3)c(Cc3ccccc3Nc3c(Cl)cccc3Cl)nn12 | 12.5 (≈ 6.74 µg/mL) | 12.5 (≈ 6.74 µg/mL) | 12.5 (≈ 6.74 µg/mL) | 12.5 (≈ 6.74 µg/mL) | 4.903 | 12.5 (≈ 6.74 µg/mL) | 12.5 (≈ 6.74 µg/mL) |  |  |
| O=C1CSC(c2ccccc2)N1n1c(Cc2ccccc2Nc2c(Cl)cccc2Cl)n[nH]c1=S (stereo not given) | 12.5 (≈ 6.61 µg/mL) | 12.5 (≈ 6.61 µg/mL) | 12.5 (≈ 6.61 µg/mL) | 12.5 (≈ 6.61 µg/mL) | 4.301 | 50 (≈ 26.4 µg/mL) |  |  |  |
| S=c1n(CN2CCOCC2)nc(Cc2ccccc2Nc2c(Cl)cccc2Cl)n1/N=C/c1cccs1 | 6.25 (≈ 3.5 µg/mL) | 12.5 (≈ 6.99 µg/mL) | 6.25 (≈ 3.5 µg/mL) | 12.5 (≈ 6.99 µg/mL) | 5.796 | 1.6 (≈ 0.895 µg/mL) | 3.12 (≈ 1.75 µg/mL) | > 300 | 250 |
| O=c1c2ccccc2nc2n(/N=C/c3ccco3)c(Cc3ccccc3Nc3c(Cl)cccc3Cl)nn12 | 12.5 (≈ 6.62 µg/mL) | 12.5 (≈ 6.62 µg/mL) | 12.5 (≈ 6.62 µg/mL) | 12.5 (≈ 6.62 µg/mL) | 4.602 | 25 (≈ 13.2 µg/mL) |  |  |  |
| S=c1n(CN2CCOCC2)nc(Cc2ccccc2Nc2c(Cl)cccc2Cl)n1/N=C/c1ccncc1 | 12.5 (≈ 6.93 µg/mL) | 12.5 (≈ 6.93 µg/mL) | 25 (≈ 13.9 µg/mL) | 25 (≈ 13.9 µg/mL) | 4.903 | 12.5 (≈ 6.93 µg/mL) | 12.5 (≈ 6.93 µg/mL) |  |  |
| COc1ccc(C2SCC(=O)N2n2c(Cc3ccccc3Nc3c(Cl)cccc3Cl)n[nH]c2=S)cc1OC (stereo not given) | 100 (≈ 58.9 µg/mL) | 100 (≈ 58.9 µg/mL) | 100 (≈ 58.9 µg/mL) | 100 (≈ 58.9 µg/mL) | 4.301 | 50 (≈ 29.4 µg/mL) |  |  |  |
| O=C1CSC(c2cccs2)N1n1c(Cc2ccccc2Nc2c(Cl)cccc2Cl)n[nH]c1=S (stereo not given) | 12.5 (≈ 6.68 µg/mL) | 12.5 (≈ 6.68 µg/mL) | 12.5 (≈ 6.68 µg/mL) | 12.5 (≈ 6.68 µg/mL) | 4.602 | 25 (≈ 13.4 µg/mL) |  |  |  |
| COc1ccc(/C=N/n2c(Cc3ccccc3Nc3c(Cl)cccc3Cl)nn(CN3CCCCC3)c2=S)cc1OC | 12.5 (≈ 7.64 µg/mL) | 25 (≈ 15.3 µg/mL) | 25 (≈ 15.3 µg/mL) | 25 (≈ 15.3 µg/mL) | 4.903 | 12.5 (≈ 7.64 µg/mL) | 6.25 (≈ 3.82 µg/mL) |  |  |
| S=c1n(CN2CCCCC2)nc(Cc2ccccc2Nc2c(Cl)cccc2Cl)n1/N=C/c1ccncc1 | 12.5 (≈ 6.91 µg/mL) | 25 (≈ 13.8 µg/mL) | 25 (≈ 13.8 µg/mL) | 25 (≈ 13.8 µg/mL) | 4.903 | 12.5 (≈ 6.91 µg/mL) | 12.5 (≈ 6.91 µg/mL) |  |  |
| O=C1CSC(c2ccncc2)N1n1c(Cc2ccccc2Nc2c(Cl)cccc2Cl)n[nH]c1=S (stereo not given) | 25 (≈ 13.2 µg/mL) | 12.5 (≈ 6.62 µg/mL) | 50 (≈ 26.5 µg/mL) | 50 (≈ 26.5 µg/mL) | 4.903 | 12.5 (≈ 6.62 µg/mL) | 6.25 (≈ 3.31 µg/mL) |  |  |
| S=c1n(CN2CCCCC2)nc(Cc2ccccc2Nc2c(Cl)cccc2Cl)n1/N=C/c1ccccc1 | 12.5 (≈ 6.89 µg/mL) | 25 (≈ 13.8 µg/mL) | 12.5 (≈ 6.89 µg/mL) | 25 (≈ 13.8 µg/mL) | 5.204 | 6.25 (≈ 3.45 µg/mL) | 6.25 (≈ 3.45 µg/mL) | > 300 | > 300 |
| COc1ccc(/C=N/n2c(Cc3ccccc3Nc3c(Cl)cccc3Cl)nn3c(=O)c4ccccc4nc23)cc1OC | 12.5 (≈ 7.49 µg/mL) | 25 (≈ 15 µg/mL) | 25 (≈ 15 µg/mL) | 50 (≈ 30 µg/mL) | 4.602 | 25 (≈ 15 µg/mL) |  |  |  |
| O=c1c2ccccc2nc2n(/N=C/c3ccncc3)c(Cc3ccccc3Nc3c(Cl)cccc3Cl)nn12 | 100 (≈ 54 µg/mL) | 100 (≈ 54 µg/mL) | 25 (≈ 13.5 µg/mL) | 100 (≈ 54 µg/mL) | 4.602 | 25 (≈ 13.5 µg/mL) |  |  |  |
| S=c1n(CN2CCOCC2)nc(Cc2ccccc2Nc2c(Cl)cccc2Cl)n1/N=C/c1ccccc1 | 6.25 (≈ 3.46 µg/mL) | 6.25 (≈ 3.46 µg/mL) | 12.5 (≈ 6.92 µg/mL) | 12.5 (≈ 6.92 µg/mL) | 6.699 | 0.2 (≈ 0.111 µg/mL) | 0.2 (≈ 0.111 µg/mL) | > 300 | > 300 |
| O=C1CSC(c2ccco2)N1n1c(Cc2ccccc2Nc2c(Cl)cccc2Cl)n[nH]c1=S (stereo not given) | 12.5 (≈ 6.48 µg/mL) | 12.5 (≈ 6.48 µg/mL) | 12.5 (≈ 6.48 µg/mL) | 12.5 (≈ 6.48 µg/mL) | 4.602 | 25 (≈ 13 µg/mL) |  |  |  |
| O=c1c2ccccc2nc2n(/N=C/c3cccs3)c(Cc3ccccc3Nc3c(Cl)cccc3Cl)nn12 | 12.5 (≈ 6.82 µg/mL) | 12.5 (≈ 6.82 µg/mL) | 12.5 (≈ 6.82 µg/mL) | 12.5 (≈ 6.82 µg/mL) | 4.903 | 12.5 (≈ 6.82 µg/mL) | 12.5 (≈ 6.82 µg/mL) |  |  |
| COc1ccc(/C=N/n2c(Cc3ccccc3Nc3c(Cl)cccc3Cl)nn3c(=O)c4ccccc4nc23)cc1 | 100 (≈ 56.9 µg/mL) | 25 (≈ 14.2 µg/mL) | 100 (≈ 56.9 µg/mL) | 100 (≈ 56.9 µg/mL) | 4.602 | 25 (≈ 14.2 µg/mL) |  |  |  |
| COc1ccc(/C=N/n2c(Cc3ccccc3Nc3c(Cl)cccc3Cl)nn(CN3CCCCC3)c2=S)cc1 | 12.5 (≈ 7.27 µg/mL) | 12.5 (≈ 7.27 µg/mL) | 6.25 (≈ 3.63 µg/mL) | 12.5 (≈ 7.27 µg/mL) | 4.903 | 12.5 (≈ 7.27 µg/mL) | 12.5 (≈ 7.27 µg/mL) |  |  |

Source: ChEMBL document CHEMBL3352372, “Design, synthesis and 3D-QSAR studies of new diphenylamine containing 1,2,4-triazoles as potential antitubercular agents” (Eur J Med Chem, 2014)
